Measurements as given in ChEMBL document CHEMBL5257122, “Structure-Activity relationships of replacements for the triazolopyridazine of Anti-Cryptosporidium lead SLU-2633” (Bioorg Med Chem, 2023).

Assays:
[1] = Lipophilicity, logP of the compound; format: physicochemical; settings: octanol/water
Summary of the method: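 LogP calculated in silico (CDD Vault, method of Gedeck et al.) as an estimate of lipophilicity.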

[2] = tested on: HCT-8; assay: Cytotoxicity against human HCT-8 cells assessed as reduction in cell growth; format: functional
[3] = Dissociation constant, pKa of compound; format: physicochemical
Summary of the method: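 Basic pKa calculated in silico (CDD Vault, method of Lu et al.), not measured.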

[4] = tested on: Cryptosporidium parvum; assay: Antiparasitic activity against Cryptosporidium parvum infected in human HCT-8 cells assessed as parasitic growth inhibition measured for 48 hrs by fluorescence microscopic analysis; format: functional, organism-based; settings: HCT-8, 48 h
Summary of the method: (§1)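 C. parvum Iowa isolate oocysts excysted (10 mM HCl, 10 min, 37 °C; then 2 mM sodium taurocholate in PBS, 10 min, 16 °C) and used to infect near-confluent HCT-8 monolayers. Compound added after 3 h, then 45 h more at 37 °C, 5% CO₂. Fixed, stained with fluorescein-Vicia villosa lectin (vacuoles) and Hoechst (nuclei), imaged and counted automatically. 9-point dose-response, ≥2 experiments, n=8 per dose.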

[5] = target: T1, Voltage-gated inwardly rectifying potassium channel KCNH2 (Homo sapiens, UniProt Q12809); assay: Inhibition of hERG in CHO cells at 10 uM by automated patch clamp method relative to control; format: toxicity, cell-based
T1 sequence (Q12809 whole entry): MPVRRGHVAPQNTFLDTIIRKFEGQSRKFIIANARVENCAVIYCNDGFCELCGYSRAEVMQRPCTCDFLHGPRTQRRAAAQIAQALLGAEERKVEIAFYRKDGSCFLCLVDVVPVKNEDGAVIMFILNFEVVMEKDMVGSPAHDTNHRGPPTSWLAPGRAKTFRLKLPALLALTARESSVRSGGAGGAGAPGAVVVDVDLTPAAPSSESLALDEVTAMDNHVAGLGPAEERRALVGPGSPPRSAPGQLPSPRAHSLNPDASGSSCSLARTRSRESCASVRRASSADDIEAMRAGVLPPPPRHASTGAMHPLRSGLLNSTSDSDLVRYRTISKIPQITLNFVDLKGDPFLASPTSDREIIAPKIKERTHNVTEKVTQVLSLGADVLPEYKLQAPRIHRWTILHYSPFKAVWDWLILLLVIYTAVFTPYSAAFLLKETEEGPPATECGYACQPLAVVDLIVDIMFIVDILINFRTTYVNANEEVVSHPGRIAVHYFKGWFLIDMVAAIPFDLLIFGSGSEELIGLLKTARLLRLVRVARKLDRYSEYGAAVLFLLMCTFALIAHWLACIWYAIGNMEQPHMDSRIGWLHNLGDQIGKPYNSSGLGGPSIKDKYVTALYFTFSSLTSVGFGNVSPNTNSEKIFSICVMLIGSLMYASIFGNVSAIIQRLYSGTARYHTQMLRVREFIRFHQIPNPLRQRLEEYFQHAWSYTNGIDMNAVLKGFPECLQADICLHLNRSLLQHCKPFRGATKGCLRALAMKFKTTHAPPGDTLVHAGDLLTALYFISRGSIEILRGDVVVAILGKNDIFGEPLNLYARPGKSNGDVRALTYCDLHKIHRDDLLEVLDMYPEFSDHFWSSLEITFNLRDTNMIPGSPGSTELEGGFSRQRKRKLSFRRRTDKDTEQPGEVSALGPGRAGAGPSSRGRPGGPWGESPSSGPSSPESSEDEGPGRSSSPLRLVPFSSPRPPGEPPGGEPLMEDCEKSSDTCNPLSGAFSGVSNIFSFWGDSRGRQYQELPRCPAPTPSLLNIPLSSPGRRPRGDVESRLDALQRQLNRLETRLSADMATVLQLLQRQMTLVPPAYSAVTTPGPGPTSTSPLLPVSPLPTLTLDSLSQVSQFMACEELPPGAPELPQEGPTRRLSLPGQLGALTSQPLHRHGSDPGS
Summary of the method: (§2)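 hERG expressed in CHO cells, automated patch-clamp electrophysiology. Tail current inhibition measured at 1, 10 and 30 μM, each in duplicate, and reported as the average % inhibition.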

[6] = target: T1, Voltage-gated inwardly rectifying potassium channel KCNH2; assay: Inhibition of hERG in CHO cells at 1 uM by automated patch clamp method relative to control; format: toxicity, cell-based; summary of the method: as §2
[7] = target: T1, Voltage-gated inwardly rectifying potassium channel KCNH2; assay: Inhibition of hERG in CHO cells at 30 uM by automated patch clamp method relative to control; format: toxicity, cell-based; summary of the method: as §2
[8] = target: T1, Voltage-gated inwardly rectifying potassium channel KCNH2; assay: Displacement of [3H]-dofetilide from human ERG at 10 uM relative to control; format: toxicity
Summary of the method: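 Radioligand binding against human hERG potassium channel: % inhibition of [³H]-dofetilide binding by test compound at 10 μM.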

[9] = tested on: Cryptosporidium parvum; assay: Antiparasitic activity against Cryptosporidium parvum assessed as reduction in parasitic growth; format: functional, organism-based; summary of the method: as §1

| SMILES | EC50 [4] [µM] | further results |
| --- | --- | --- |
| O=C(Cc1ccc(Cl)c(Cl)c1)N1CCN(c2ccc3nncn3n2)CC1 |  | logP [1]: 3; CC50 [2]: > 100 µM; pKa [3]: 5.9 |
| O=C(Nc1ccc(Cl)c(Cl)c1)N1CCN(c2ccc3nncn3n2)CC1 |  | logP [1]: 4; pKa [3]: 5.9 |
| O=C(Cc1ccc(Cl)c(Cl)c1)N1CCN(c2ncccn2)CC1 | > 50 |  |
| Cc1cc2nncn2nc1N1CCN(C(=O)Cc2ccc(Cl)c(Cl)c2)CC1 | 23 |  |
| O=C(Cc1ccc(Cl)c(Cl)c1)N1CCN(C2=Nn3cnnc3CC2)CC1 | 1.2 | logP [1]: 1.8; inhibition (INH) [5]: 34%; inhibition (INH) [6]: 8.7%; inhibition (INH) [7]: 61%; pKa [3]: 4.4; Activity [8]: 15% |
| Cc1nnc2ccc(N3CCN(C(=O)Nc4ccc(Cl)c(Cl)c4)CC3)nn12 | 26 |  |
| O=C(Cc1ccc(Cl)c(Cl)c1)N1CCN(c2ccc3ncccc3n2)CC1 | 38 |  |
| O=C(Cc1ccc(Cl)c(Cl)c1)N1CCN(c2ccc3cc[nH]c3n2)CC1 | 30 |  |
| Cc1cc(N2CCN(C(=O)Nc3ccc(Cl)c(Cl)c3)CC2)nn2cnnc12 | 24 |  |
| O=C(O)c1cn2nc(N3CCN(C(=O)Cc4ccc(Cl)c(Cl)c4)CC3)ccc2n1 | > 50 |  |
| CCOC(=O)c1cn2nc(N3CCN(C(=O)Cc4ccc(Cl)c(Cl)c4)CC3)ccc2n1 | 58 |  |
| O=C(Cc1ccc(Cl)c(Cl)c1)N1CCN(c2cc3ccncc3cn2)CC1 | 50 |  |
| O=C(Nc1nc2cc(N3CCN(C(=O)Cc4ccc(Cl)c(Cl)c4)CC3)ccc2s1)c1ccccc1 | 93 |  |
| Cc1cc2nncn2nc1N1CCN(C(=O)Nc2ccc(Cl)c(Cl)c2)CC1 | 25 |  |
| O=C(Cc1ccc(Cl)c(Cl)c1)N1CCN(c2nccc(C(F)(F)F)n2)CC1 | > 50 |  |
| O=C(Cc1ccc(Cl)c(Cl)c1)N1CCN(c2ncc([N+](=O)[O-])s2)CC1 | 20 |  |
| O=C(Cc1ccc(Cl)c(Cl)c1)N1CCN(c2ccc3[nH]c(=O)sc3c2)CC1 | > 50 |  |
| O=C(Cc1ccc(Cl)c(Cl)c1)N1CCN(c2ccc3nnc(Cl)n3n2)CC1 | 29 |  |
| Cc1cc(N2CCN(C(=O)Cc3ccc(Cl)c(Cl)c3)CC2)nn2cnnc12 | 61 |  |
| Nc1cn2nc(N3CCN(C(=O)Cc4ccc(Cl)c(Cl)c4)CC3)ccc2n1 | > 50 |  |
| O=C(Cc1ccc(Cl)c(Cl)c1)N1CCN(c2ccc3nnc(C(F)(F)F)n3n2)CC1 | 29 |  |
| O=C(Cc1ccc(Cl)c(Cl)c1)N1CCN(c2ccc3ccccc3n2)CC1 | 46 |  |
| CC(C)(C)OC(=O)N1CCN(C(=O)Cc2ccc(Cl)c(Cl)c2)CC1 | > 50 |  |

| SMILES | EC50 [4] [µM] | further results |
| --- | --- | --- |
| O=C(Cc1ccc(Cl)c(Cl)c1)N1CCN(c2ccc3nnc(-c4ccccc4)n3n2)CC1 | 15 |  |
| Cc1nc2nc(N3CCN(C(=O)Cc4ccc(Cl)c(Cl)c4)CC3)ccc2s1 | 18 |  |
| O=C(Nc1ccc(Cl)c(Cl)c1)N1CCN(C2=Nn3cnnc3CC2)CC1 | 13 | logP [1]: 2.3 |
| Cc1nccc(N2CCN(C(=O)Cc3ccc(Cl)c(Cl)c3)CC2)n1 | > 50 |  |
| O=C(Nc1ccc(Cl)c(Cl)c1)N1CCN(c2ncc(C(F)(F)F)cn2)CC1 | > 25 |  |
| Cc1nnc2ccc(N3CCN(C(=O)Cc4ccc(Cl)c(Cl)c4)CC3)nn12 | 30 |  |
| O=C(Cc1ccc(Cl)c(Cl)c1)N1CCN(c2nc3ccccc3o2)CC1 | > 50 |  |
| O=C(Cc1ccc(Cl)c(Cl)c1)N1CCNCC1 | > 50 |  |
| O=C(Nc1ccc(Cl)c(Cl)c1)N1CCN(c2ccc3nnc(Cl)n3n2)CC1 | 12 |  |
| O=C(Cc1ccc(Cl)c(Cl)c1)N1CCN(c2ccc3nnc(-c4ccncc4)n3n2)CC1 | > 50 |  |
| O=C(Cc1ccc(Cl)c(Cl)c1)N1CCN(c2ccc3nnc(Cc4ccccc4)n3n2)CC1 | 16 |  |
| CNc1nccc(N2CCN(C(=O)Nc3ccc(Cl)c(Cl)c3)CC2)n1 | > 25 |  |
| O=C(Cc1ccc(Cl)c(Cl)c1)N1CCN(c2ccccn2)CC1 | > 50 |  |
| O=C(Cc1ccc(Cl)c(Cl)c1)N1CCN(c2ccc3nccn3n2)CC1 | 63 |  |
| Nc1nc2nc(N3CCN(C(=O)Cc4ccc(Cl)c(Cl)c4)CC3)ccc2s1 | 3.2 | pKa [3]: 5.9; Activity [8]: 34% |
| O=C(Cc1ccc(Cl)c(Cl)c1)N1CCN(c2ccc3nnc(N4CCOCC4)n3n2)CC1 | 48 |  |
| O=C(Cc1ccc(Cl)c(Cl)c1)N1CCN(c2ccc3[nH]ncc3n2)CC1 | 28 |  |
| O=C(Cc1ccc(Cl)c(Cl)c1)N1CCN(c2ccc3nc[nH]c3c2)CC1 | 20 |  |
| Cn1ncc2nc(N3CCN(C(=O)Cc4ccc(Cl)c(Cl)c4)CC3)ccc21 | > 50 |  |
| O=C(Cc1ccc(Cl)c(Cl)c1)N1CCN(c2ccc3nnc(-c4ccnc(C(F)(F)F)c4)n3n2)CC1 | 6.1 | pKa [3]: 6; Activity [8]: 95% |
| O=C(Nc1ccc(Cl)c(Cl)c1)N1CCN(c2cn3ccnc3cn2)CC1 | > 25 |  |
| O=C(Nc1nc2nc(N3CCN(C(=O)Cc4ccc(Cl)c(Cl)c4)CC3)ccc2s1)c1ccncc1 | 7.3 |  |
| COc1ccc(N2CCN(C(=O)Cc3ccc(Cl)c(Cl)c3)CC2)nn1 | 57 |  |

| SMILES | EC50 [4] [µM] | further results |
| --- | --- | --- |
| O=C(Cc1ccc(Cl)c(Cl)c1)N1CCN(c2ccc3nc(C(=O)N4CCOCC4)cn3n2)CC1 | > 50 |  |
| O=C(Cc1ccc(Cl)c(Cl)c1)N1CCN(c2ccc3nn(Cc4ccccc4)cc3n2)CC1 | 7.8 | pKa [3]: 6.2; Activity [8]: 80% |
| O=C(Cc1ccc(Cl)c(Cl)c1)N1CCN(c2ccn3nccc3n2)CC1 | 47 |  |
| CCCCOC(=O)c1cn2nc(N3CCN(C(=O)Cc4ccc(Cl)c(Cl)c4)CC3)ccc2n1 | 23 |  |
| O=C(Cc1ccc(Cl)c(Cl)c1)N1CCN(c2ccccc2)CC1 | 42 | pKa [3]: 3; Activity [8]: 2% |
| O=C(Nc1ccc(Cl)c(Cl)c1)N1CCN(c2ccc3nccn3n2)CC1 | 16 | pKa [3]: 6.4; Activity [8]: 77% |
| Nc1nnc2ccc(N3CCN(C(=O)Cc4ccc(Cl)c(Cl)c4)CC3)nn12 | 65 |  |
| Cc1nc2cc(N3CCN(C(=O)Cc4ccc(Cl)c(Cl)c4)CC3)ccc2s1 | 14 |  |
| Cc1cccc(N2CCN(C(=O)Cc3ccc(Cl)c(Cl)c3)CC2)n1 | 36 |  |
| Nc1nc2cc(N3CCN(C(=O)Cc4ccc(Cl)c(Cl)c4)CC3)ccc2s1 | 16 |  |
| CN(C)C(=O)c1cn2nc(N3CCN(C(=O)Cc4ccc(Cl)c(Cl)c4)CC3)ccc2n1 | 38 |  |
| O=C(Cc1ccc(Cl)c(Cl)c1)N1CCN(c2nc3ccccc3s2)CC1 | 36 |  |
| O=C(Cc1ccc(Cl)c(Cl)c1)N1CCN(c2ccc(C(F)(F)F)nn2)CC1 | 49 |  |
| O=C(Nc1nc2nc(N3CCN(C(=O)Cc4ccc(Cl)c(Cl)c4)CC3)ccc2s1)c1ccccc1 | 2.9 | pKa [3]: 7.7; Activity [8]: 47% |
| O=C(Cc1ccc(Cl)c(Cl)c1)N1CCN(c2ccc3cn[nH]c3c2)CC1 | 26 |  |
| O=C(Cc1ccc(Cl)c(Cl)c1)N1CCN(c2ccc3c(cnn3Cc3ccccc3)n2)CC1 | 45 |  |
| O=C(Cc1ccc(Cl)c(Cl)c1)N1CCN(c2ccc3nonc3c2)CC1 | 24 |  |
| O=C(Nc1ccc(Cl)c(Cl)c1)N1CCN(c2nc3ccccc3[nH]2)CC1 | 17 |  |
| O=C(Nc1ccc(Cl)c(Cl)c1)N1CCN(c2ccccc2)CC1 | 20 |  |
| O=C(Nc1ccc(Cl)c(Cl)c1)N1CCN(c2ccc3nnc(C(F)(F)F)n3n2)CC1 | 11 |  |
| O=C(Nc1ccc(Cl)cc1)N1CCN(c2ccc3nncn3n2)CC1 |  | EC50 [9]: 2.1 µM |
| CC(=O)Oc1ccccc1C(=O)Nc1ncc([N+](=O)[O-])s1 [NITAZOXANIDE] | 3.7 |  |
